In ChEMBL document CHEMBL1150649, “Neoclerodane and labdane diterpenoids from Plectranthus ornatus” (2002):
In brackets after ≈: the same amount, converted by molar mass. Activity calls are given as the source filed them. The calls are words filed in the database; no cut-off is given here.

Tests used:
[1] = tested on: Staphylococcus aureus; assay: Antimicrobial activities against Staphylococcus aureus ATCC 25923 by […]; type: functional, organism-based
[2] = tested on: Pseudomonas aeruginosa; assay: Antimicrobial activities against Pseudomonas aeruginosa ATCC 27853 by broth microdilution method; type: functional
Method in brief: (§1)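 Test compounds were dissolved in DMSO and serially diluted in Mueller-Hinton broth over 250 to 3.9 µg/mL. Broth microdilution followed NCCLS guidelines. MIC was the lowest concentration showing no microbial growth compared with a compound-free control.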

[3] = tested on: Staphylococcus aureus; assay: Antimicrobial activities against Staphylococcus aureus ATCC 25923 by broth microdilution method; type: functional; method in brief: as §1
[4] = tested on: Escherichia coli; assay: Antimicrobial activities against Escherichia coli ATCC 25922 by broth microdilution method; type: functional; method in brief: as §1
[5] = tested on: Meyerozyma guilliermondii; assay: Antimicrobial activities against Candida guilliermondii by broth microdilution method; type: functional; method in brief: as §1
[6] = tested on: Pichia kudriavzevii; assay: Antimicrobial activities against Candida krusei by broth microdilution method; type: functional; method in brief: as §1
[7] = tested on: Candida tropicalis; assay: Antimicrobial activities against Candida tropicalis by broth microdilution method; type: functional; method in brief: as §1
[8] = tested on: Candida albicans; assay: Antimicrobial activities against Candida albicans CIP 3153A by broth microdilution method; type: functional; method in brief: as §1
[9] = tested on: Nakaseomyces glabratus; assay: Antimicrobial activities against Candida glabrata by broth microdilution method; type: functional; method in brief: as §1

| SMILES | Activity [1] | MIC [2] | MIC [3] | MIC [4] | MIC [5] | MIC [6] | MIC [7] | MIC [8] | MIC [9] |
| --- | --- | --- | --- | --- | --- | --- | --- | --- | --- |
| C=C[C@@]1(C)CC(=O)[C@@H]2[C@@]3(C)[C@@H](O)CCC(C)(C)[C@@H]3[C@H](OC(C)=O)C[C@@]2(C)O1 (relative stereo) | Active |  |  |  |  |  |  |  |  |
| C=C[C@@]1(C)CC(=O)[C@@H]2[C@@]3(C)[C@@H](OC(C)=O)CCC(C)(C)[C@@H]3[C@H](OC(C)=O)C[C@@]2(C)O1 (relative stereo) [PLECTRORNATIN C] |  | ≥ 125 µg/mL | ≥ 125 µg/mL | ≥ 125 µg/mL | 62.5 µg/mL (≈ 149 µM) | 62.5 µg/mL (≈ 149 µM) | 62.5 µg/mL (≈ 149 µM) | 62.5 µg/mL (≈ 149 µM) | 62.5 µg/mL (≈ 149 µM) |
| COC(=O)/C=C(\C)C[C@@H](OC(C)=O)[C@@]1(C)[C@H](C)CC[C@@]2(C)C(C)=CC(=O)C[C@H]12 [PLECTRORNATIN A] |  | ≥ 125 µg/mL | ≥ 125 µg/mL | ≥ 125 µg/mL | 62.5 µg/mL (≈ 160 µM) | 62.5 µg/mL (≈ 160 µM) | 62.5 µg/mL (≈ 160 µM) | 62.5 µg/mL (≈ 160 µM) | 62.5 µg/mL (≈ 160 µM) |
